# Screening results from PubChem.
# ADAM17 inh = inhibits human ADAM17; recombinant ADAM17, EDANS/DABCYL FRET peptide cleavage; inhibition, % at 6.95 µM; hit rate 0.83% among 370,000; P78536;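 active = inhibition above the mean of compounds lying between control limits plus 3 SD, set per campaign, cut at about 8.5% in these data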
# MPTP block = permeability transition pore inhibition; isolated mouse mitochondria, Ca2+ swelling absorbance, 30 min; inhibition, % at 10 µM; hit rate 1.4% among 360,000; AID 602449;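 active = inhibition of 50% or more, scaled per plate between neutral and stimulator controls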
# ADAM10 inh = inhibitors of human ADAM10; O14672; hit rate 0.62% among 370,000; AID 720582; recombinant ADAM10, EDANS/DABCYL FRET peptide cleavage, 3 h; inhibition, % at 7 µM;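 active = inhibition above a per-campaign cutoff equal to the mean of compounds falling between control-based bounds plus 3 SD, cut at about 20% in these data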
# Target sequence (O14672 214-748 limits assumed): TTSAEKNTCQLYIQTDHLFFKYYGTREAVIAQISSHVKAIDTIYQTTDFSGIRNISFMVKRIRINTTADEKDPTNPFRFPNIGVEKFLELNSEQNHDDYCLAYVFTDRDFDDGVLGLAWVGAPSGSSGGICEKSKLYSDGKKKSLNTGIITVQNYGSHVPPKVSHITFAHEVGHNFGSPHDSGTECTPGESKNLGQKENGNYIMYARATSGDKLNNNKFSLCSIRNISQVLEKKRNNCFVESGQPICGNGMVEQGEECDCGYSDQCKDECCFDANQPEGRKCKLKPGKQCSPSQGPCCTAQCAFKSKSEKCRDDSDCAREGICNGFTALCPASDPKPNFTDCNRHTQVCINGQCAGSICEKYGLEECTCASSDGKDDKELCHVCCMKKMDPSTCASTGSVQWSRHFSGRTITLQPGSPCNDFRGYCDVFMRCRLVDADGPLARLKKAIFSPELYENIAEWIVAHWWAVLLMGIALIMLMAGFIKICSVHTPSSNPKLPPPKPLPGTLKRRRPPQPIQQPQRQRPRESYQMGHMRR
# aDG glyco act = increases alpha dystroglycan glycosylation; activation, % at 10 µM; hit rate 0.22% among 360,000; Pro5-aDG cells, alpha-DG glycosylation AlphaScreen (IIH6); 0% Pro5, 100% B10-LARGE cell signal;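 active = activation of at least 8% versus controls, or a plate z-score of at least 8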;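 note: Pro5 are CHO cells carrying HIG-tagged alpha-DG that lacks glycosylation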
# Lipid droplet = modulators of hepatic lipid droplet formation | AML12 mouse hepatocytes, oleate lipid droplets, BODIPY imaging | inhibition, % at 6.5 µM | hit rate 0.4% among 240,000;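 active = lipid droplet intensity inhibited by at least 50%, with more than 500 cells counted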
#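 material = mouse AML12 hepatocyte cell line, fixed after treatment | also added = 100 µM oleic acid challenge | doses = compound at 6.5 µM only | schedule = overnight exposure | technique = Image-based BODIPY and DAPI two-channel analysis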
# V-ATPase pH = yeast V-ATPase proton transport regulation by pHLuorin. S. cerevisiae, pHLuorin cytosolic pH fluorescence. response, % at 10 µM. hit rate 0.37% among 350,000; in the data active = response mostly above about 7.3%, no sharp cut-off; inactive = mostly below about 5.4%; note: actives read high
# ADAM10 counter = counter-screen for ADAM17 exosite inhibitors: inhibitors of human ADAM10. shares compounds with ADAM17 inh. recombinant ADAM10, EDANS/DABCYL FRET peptide cleavage, 3 h. inhibition, % at 6.95 µM. hit rate 47% among 2,900. AID 743256;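 active = mean inhibition over the triplicate runs exceeds the activity threshold set in the earlier primary screen, cut at about 20% in these data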
# ADAM17 confirm = human ADAM17 inhibition, confirmation; shares compounds with ADAM17 inh; recombinant ADAM17, EDANS/DABCYL QFRET peptide cleavage; inhibition, % at 6.95 µM; hit rate 65% among 2,900; AID 743257;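 active = mean inhibition across replicates above the hit cutoff set in the primary screen, cut at about 8.5% in these data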
# Hits are given with their value; - = inactive; . = no result shown; ! = not confirmed by another sample. An excerpt weighted towards active compounds, which were near 3.1% of everything screened.
SMILES,ADAM17 inh,MPTP block,ADAM10 inh,aDG glyco act,Lipid droplet,V-ATPase pH,ADAM10 counter,ADAM17 confirm
CCNc1ccc2noc3c2c1C(=O)c1ccccc1-3,9.0,-,-,-,-,-,-,-
CCOc1ccc(NC(=O)CS(=O)(=O)c2cn(CC)c3ccccc23)cc1,-,-,-,-,-,-,.,.
CCOC(=O)C1=C(O)/C(=C/c2ccc(-c3ccccc3C(=O)O)o2)SC1=Nc1ccc(OC)cc1,9.5,-,-,-,-,-,-,8.8
CC(=O)Nc1ccc(SC[C@H](CC(C)C)N2CCN(CCc3ccccc3)CCC2=O)cc1,9.0,-,-,-,-,-,-,-
O=C(Nc1ccc(C(O)(C(F)(F)F)C(F)(F)F)cc1)c1ccccc1C(F)(F)F,-,.,-,.,.,.,.,.
O=C(Cn1cnc2ccccc2c1=O)N1CCN(C(=O)C2CCCO2)CC1 (stereo unspecified),-,.,-,.,.,.,.,.
CN(C)CCNC(=O)c1ccc2c(=O)n(Cc3ccc(Cl)cc3)c(=S)[nH]c2c1,9.1,-,-,-,-,-,-,-
CCOC(=O)C1CCN(C(=O)C(C)(C)NC(=O)Nc2ccc(OC)c(Cl)c2)CC1,-,.,-,.,.,.,.,.
CN(C)c1ccc(NC(=S)OC2CCC23CCC(c2ccccc2)CC3)cc1 (stereo unspecified),-,.,-,.,.,.,.,.
CC(C)C[C@H]1CNC(=S)N1C[C@H]1CCCN1C[C@H](Cc1ccccc1)N1C[C@H](Cc2ccc(O)cc2)N(CCc2ccccc2)C1=S,9.5,-,-,-,.,.,-,9.5
O=C(O)CCCN1C(=O)C2C3CCC(C3)C2C1=O (stereo unspecified),9.1,-,-,-,.,-,-,-
CC(C)(C)c1ccc(C2(C)NC(=O)N(CC(=O)c3ccc[nH]3)C2=O)cc1 (stereo unspecified),11,-,-,-,.,-,-,-
COc1ccc(NC(=O)c2onc(C)c2Cl)cc1,-,-,-,-,-,-,.,.
COc1ccc(NC(=O)c2oc3ccccc3c2NC(=O)C(C)(C)C)cc1,9.7,-,-,-,-,-,-,8.8
COc1ccc(C(=O)N[C@H]2CC[C@@]34CCCN3C(=O)CCC[C@H]4[C@H]2C)cc1,-,.,-,.,.,.,.,.
COc1ccc(C(O)c2nc(-c3cccc(C(F)(F)F)c3)cs2)cc1 (stereo unspecified),12.7,-,-,-,.,.,26.7,13.3
CC(=O)C1=CCC(c2ccc(Cl)cc2)N(S(=O)(=O)c2ccc(C)cc2)C1 (stereo unspecified),12!,-,-,-,.,.,-,-
COc1ccc(/C=N/NC(=O)c2ccc(Cl)cc2)cc1Cn1cc(Cl)cn1,-,-,-,-,-,-,.,.
COc1ccc(NC(=S)Nc2ccc3nc(C)c(C)nc3c2)cc1,-,-,-,-,.,-,.,.
CCc1ccccc1Nc1cc(C(=O)NCc2ccccn2)c2ccccc2n1,9.0,-,-,-,-,-,-,-
COc1ccc(C(=O)CSc2nnc(-c3ccccc3)n2-c2ccc(Cl)cc2)cc1,-,.,-,.,.,.,.,.
O=C(O)CCCCCn1c(SCC(=O)c2ccc(O)c(O)c2)nc2ccsc2c1=O,-,-,-,-,-,-,.,.
COc1cc(CCN(C(C)=O)C2C(=O)Nc3ccccc3N=C2c2ccc3c(c2)OCO3)cc(OC)c1 (stereo unspecified),-,-,-,-,.,.,.,.
COC(=O)c1ccc(CN2CC3CC(c4ccccc4)N4CCCC34C2=O)cc1 (stereo unspecified),-,.,-,.,.,.,.,.
COc1ccc(-c2cc(-c3n[nH]c(=S)n3-c3cccc4ccccc34)[nH]n2)cc1,8.7,-,-,-,-,-,-,-
SMILES,ADAM17 inh,MPTP block,ADAM10 inh,aDG glyco act,Lipid droplet,V-ATPase pH,ADAM10 counter,ADAM17 confirm
Cc1ccc(S(=O)(=O)N2C(N)=C(C(=O)NCc3ccc(Br)cc3)C(c3ccc(Cl)cc3)C2C(=O)c2ccccc2)cc1 (stereo unspecified),-,.,-,.,.,.,.,.
CCN(CC)S(=O)(=O)c1cccc(C(=O)N[C@H](C(=O)OCC(=O)Nc2ccccc2)C(C)C)c1,11,-,-,-,-,-,-,-
Cc1ccccc1NC(=S)/C(=C(\[O-])c1cc(C)n(Cc2ccccc2Cl)c1C)[n+]1ccccc1,12,-,-,-,-,-,24,9.4
CCOc1ccc(NC(=O)CC2SC(=O)N(c3ccccc3)C2=O)cc1 (stereo unspecified),9.6,-,-,-,-,-,-,41
Cc1ccc(C2CCC3(CCC(=O)N3CCOC(=O)Nc3cccc(C#N)c3)CC2)cc1 (stereo unspecified),-,.,-,.,.,.,.,.
Cc1cc(C)cc(OCC(C)CN2CCC(C(O)(c3ccccc3)c3ccccc3)CC2)c1 (stereo unspecified),-,.,-,.,.,.,.,.
Cc1c(C(=O)N(C)CCOc2ccccc2)oc2c(Cl)cccc12,-,-,-,-,.,-,.,.
OC(c1ccc(-c2ccccc2)cc1)c1ncc(-c2ccc(C(F)(F)F)cc2)[nH]1 (stereo unspecified),9.1,-,-,-,.,.,23,13
COc1cccc(/C=N/NC(=S)NC2CC3CC2C2C=CCC32)c1O (stereo unspecified),-,-,-,-,-,-,.,.
COc1cccc(NC(=O)CC2S/C(=N\S(=O)(=O)c3ccccc3)N(c3ccccc3)C2=O)c1 (stereo unspecified),10,-,-,-,-,-,-,9.8
Cn1cc(C(=O)c2ccc(Cl)cc2Cl)cc1C(=O)N/N=C(\N)COc1ccc(Cl)cc1,11,-,-,-,-,-,22,16
CCn1c(SCC(=O)N/N=C/c2cccc(Oc3ccccc3)c2)nnc1-c1ccccc1,-,.,-,.,.,.,.,.
Cc1cccc(C2(c3cccc(C)c3)OC(=O)c3ccccc32)c1,9.6,-,-,-,.,-,-,15
c1nc(NCc2ccc3c(c2)OCO3)c2cc(-c3ccoc3)ccc2n1,9.9,-,-,-,.,-,-,-
O=C1N2Cc3ccccc3C2CS(=O)(=O)N1CCc1ccccc1 (stereo unspecified),-,.,-,.,.,.,.,.
O=C(NCC1COc2ccccc2O1)c1ccc(NC(=O)C(Cl)Cl)cc1 (stereo unspecified),-,.,-,.,.,.,.,.
NC(=NC(=O)/C=C/c1ccccc1Br)N(CC#Cc1ccccc1)CC#Cc1ccccc1,-,.,-,.,.,.,.,.
CSC1=NSC2=NC(=O)/C(=C\c3cccs3)C(=N)N12,-,-,-,-,.,-,.,.
CCOC(=O)CC1(C)Oc2ccccc2N1S(=O)(=O)c1ccc(C)cc1 (stereo unspecified),9.9,-,-,-,.,.,-,-
Cn1nc([N+](=O)[O-])c(C(C#N)c2ccccn2)c(Cl)c1=O (stereo unspecified),-,-,-,-,-,-,.,.
CCCCCCCCNS(=O)(=O)CC1NCc2cc(OC)ccc21 (stereo unspecified),-,.,-,.,.,.,.,.
COc1ccc(OC(C)C(=O)Nc2ccc([N+](=O)[O-])cc2)cc1 (stereo unspecified),-,-,-,-,-,-,.,.
CCOc1ccc(NS(=O)(=O)c2ccc(C(=O)N3CCN(c4ncccn4)CC3)cc2)cc1,-,-,-,-,-,-,.,.
O=C(Nc1nc2ncccn2c1-c1ccc(F)c(F)c1)c1ccccc1,-,.,-,.,.,.,.,.
